Test results taken from PubChem BioAssay AID588392 (Broad Institute, 2011).
Where “and” joins values, the source holds several entries; their conditions need not be identical. Equal entries are not always repeated.

target: Scavenger receptor class B member 1 (Mus musculus) (UniProt Q61009); experiment: SR-BI-mediated DiI-HDL uptake inhibitors, dose response, ldlA[mSR-BI] CHO cells, powder samples, set 2 (AID 588392); conditions: DiI-HDL uptake fluorescence, 3 h
Outline: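 Assay system: ldlA[mSR-BI] CHO cells, LDL receptor-deficient, overexpressing murine SR-BI. Probe or stimulus: DiI-labeled HDL, 10 µg/mL final. Doses: compounds delivered by pin transfer. Timing: cell plating overnight before assay, 3 h DiI-HDL uptake at 37 °C. Signal: cellular DiI fluorescence, excitation 550 nm, emission 595 nm, bottom read.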

Sequence of Scavenger receptor class B member 1 (Mus musculus) (Q61009 whole entry, looked up): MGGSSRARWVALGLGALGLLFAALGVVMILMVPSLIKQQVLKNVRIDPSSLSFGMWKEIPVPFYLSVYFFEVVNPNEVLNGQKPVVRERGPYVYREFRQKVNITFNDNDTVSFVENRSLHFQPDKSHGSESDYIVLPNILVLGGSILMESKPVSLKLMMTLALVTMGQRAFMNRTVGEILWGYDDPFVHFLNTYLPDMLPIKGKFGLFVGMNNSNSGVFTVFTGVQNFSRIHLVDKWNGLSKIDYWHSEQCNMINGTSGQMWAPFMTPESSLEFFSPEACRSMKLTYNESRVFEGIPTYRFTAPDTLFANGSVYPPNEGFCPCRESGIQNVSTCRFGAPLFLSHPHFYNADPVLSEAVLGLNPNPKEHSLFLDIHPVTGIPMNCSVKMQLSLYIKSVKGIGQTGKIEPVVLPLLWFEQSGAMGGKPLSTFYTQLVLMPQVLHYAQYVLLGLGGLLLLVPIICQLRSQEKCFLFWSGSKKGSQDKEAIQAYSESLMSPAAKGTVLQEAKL

Row | AC50 | SMILES
1 | 10100 nM | CCC(=O)N1CCc2cc(-c3cnc(NC(=O)c4ccco4)[nH]3)ccc21
2 | 6840 nM | COC(=O)N1CCc2cc(-c3csc(NC(=O)c4ccco4)n3)ccc21
3 | 38 nM | CCC(=O)N1CCc2cc(-c3csc(NC(=O)c4ccc(F)c(OC)c4)n3)ccc21
4 | 186 nM | O=C(Nc1nc(-c2ccc3c(c2)CCN3C(=O)C2CC2)cs1)c1ccco1
5 | 40.8 nM | CCC(=O)N1CCc2cc(-c3csc(NC(=O)c4cccc(OC(F)(F)F)c4)n3)ccc21
6 | 15.4 nM | COc1ccc(-c2cc(CC(=O)N(C3CCCCC3)C(C)C(=O)NC3CCCC3)no2)cc1OC (centres undefined)
7 | 8.98 nM | COc1ccc(-c2nnn(CC(=O)N(CC(=O)NC3CCCC3)C3CCCCC3)n2)cc1OC
8 | 238 nM | CC(C)C(=O)N1CCc2cc(-c3csc(NC(=O)c4ccco4)n3)ccc21
9 | 275 nM | CC(C(=O)NC1CCCC1)N(C(=O)Cn1nnc(-c2ccc(Cl)cc2)n1)C1CCCCC1 (centres undefined)
10 | 386 nM | CS(=O)(=O)N1CCc2cc(-c3csc(NC(=O)c4ccco4)n3)ccc21
11 | 617 nM | CC(C(=O)NC1CCCC1)N(C(=O)Cn1nnc(-c2ccccc2F)n1)C1CCCCC1 (centres undefined)
12 | 81 nM and 268 nM | C[C@@H]1CN([C@H](C)CO)C(=O)c2cc(NC(=O)Cc3cn(C)c4ccccc34)ccc2O[C@H]1CN(C)S(=O)(=O)c1ccc(Cl)cc1
13 | 4.33 nM | CCC(=O)N1CCc2cc(-c3csc(NC(=O)c4cc(OC)cc(OC)c4)n3)ccc21
14 | 493 nM | Cc1ccc(-c2nnn(CC(=O)N(C3CCCCC3)C(C)C(=O)NC3CCCC3)n2)cc1 (centres undefined)
15 | 53.7 nM | CCC(=O)N1CCc2cc(-c3csc(NC(=O)c4ccco4)n3)ccc21
16 | 180 nM | COc1cccc(-c2nnn(CC(=O)N(C3CCCCC3)C(C)C(=O)NC3CCCC3)n2)c1 (centres undefined)
17 | 528 nM | CCC(=O)N1CCc2cc(-c3csc(NC(=O)c4cccc(OC)n4)n3)ccc21
18 | 20000 nM | CCC(=O)N1CCc2cc(-c3coc(N)n3)ccc21
19 | 39.9 nM | CCC(=O)N1CCc2cc(-c3csc(NC(=O)c4cccc(OC)c4)n3)ccc21
20 | 1700 nM | CCC(=O)N1CCc2cc(-c3cnc(NC(C)=O)[nH]3)ccc21
21 | 18900 nM | CCC(=O)N1CCc2cc(-c3coc(NC(=O)c4ccco4)n3)ccc21
22 | 72.5 nM | COc1ccc(-c2nnn(CC(=O)N(C3CCCCC3)C(C)C(=O)NC3CCCC3)n2)cc1OC (centres undefined)
23 | 379 nM | CC(C(=O)NC1CCCC1)N(C(=O)Cn1nnc(-c2cccc(F)c2)n1)C1CCCCC1 (centres undefined)
24 | 7.1 nM | CCCCCCC1CCC/C1=N\NC(N)=S (centres undefined)
25 | 125 nM | CC(C(=O)NC1CCCC1)N(C(=O)Cn1nnc(-c2ccc(F)cc2)n1)C1CCCCC1 (centres undefined)
26 | 44.7 nM | O=C(Nc1nc(-c2ccc3c(c2)CCN3)cs1)c1ccco1
27 | 12.6 nM | O=C(CN(C(=O)Cn1nnc(-c2ccc3c(c2)OCO3)n1)C1CCCCC1)NC1CCCC1
28 | 24.3 nM | CC(C(=O)NC1CCCC1)N(C(=O)Cn1nnc(-c2ccc3c(c2)OCO3)n1)C1CCCCC1 (centres undefined)
29 | 3810 nM | CC(C(=O)NC1CCCC1)N(C(=O)Cn1nnc(-c2ccccc2Cl)n1)C1CCCCC1 (centres undefined)
